In experiment [1] the target is Casein kinase II (Homo sapiens) (UniProt P67870+P68400+P19784). Description: Inhibition of human CK2 using RRRDDDSDDD as substrate assessed as residual activity at 10 uM incubated for 10 mins prior to ATP addition measured after 20 mins by liquid scintillation counting analysis. Type of experiment: protein-complex assay.
Experiment [2] deals with Hepatocyte growth factor receptor (Homo sapiens) (UniProt P08581). The experiment in a line: Inhibition of human HGFR using KKKSPGEYVNIEFG as substrate assessed as residual activity at 10 uM incubated for 10 mins prior to ATP addition measured after 20 mins by liquid scintillation counting analysis.
Experiment [3] concerns the target T1, Mitogen-activated protein kinase kinase kinase 5 (Homo sapiens, UniProt Q99683).
T1 sequence (Q99683 whole entry): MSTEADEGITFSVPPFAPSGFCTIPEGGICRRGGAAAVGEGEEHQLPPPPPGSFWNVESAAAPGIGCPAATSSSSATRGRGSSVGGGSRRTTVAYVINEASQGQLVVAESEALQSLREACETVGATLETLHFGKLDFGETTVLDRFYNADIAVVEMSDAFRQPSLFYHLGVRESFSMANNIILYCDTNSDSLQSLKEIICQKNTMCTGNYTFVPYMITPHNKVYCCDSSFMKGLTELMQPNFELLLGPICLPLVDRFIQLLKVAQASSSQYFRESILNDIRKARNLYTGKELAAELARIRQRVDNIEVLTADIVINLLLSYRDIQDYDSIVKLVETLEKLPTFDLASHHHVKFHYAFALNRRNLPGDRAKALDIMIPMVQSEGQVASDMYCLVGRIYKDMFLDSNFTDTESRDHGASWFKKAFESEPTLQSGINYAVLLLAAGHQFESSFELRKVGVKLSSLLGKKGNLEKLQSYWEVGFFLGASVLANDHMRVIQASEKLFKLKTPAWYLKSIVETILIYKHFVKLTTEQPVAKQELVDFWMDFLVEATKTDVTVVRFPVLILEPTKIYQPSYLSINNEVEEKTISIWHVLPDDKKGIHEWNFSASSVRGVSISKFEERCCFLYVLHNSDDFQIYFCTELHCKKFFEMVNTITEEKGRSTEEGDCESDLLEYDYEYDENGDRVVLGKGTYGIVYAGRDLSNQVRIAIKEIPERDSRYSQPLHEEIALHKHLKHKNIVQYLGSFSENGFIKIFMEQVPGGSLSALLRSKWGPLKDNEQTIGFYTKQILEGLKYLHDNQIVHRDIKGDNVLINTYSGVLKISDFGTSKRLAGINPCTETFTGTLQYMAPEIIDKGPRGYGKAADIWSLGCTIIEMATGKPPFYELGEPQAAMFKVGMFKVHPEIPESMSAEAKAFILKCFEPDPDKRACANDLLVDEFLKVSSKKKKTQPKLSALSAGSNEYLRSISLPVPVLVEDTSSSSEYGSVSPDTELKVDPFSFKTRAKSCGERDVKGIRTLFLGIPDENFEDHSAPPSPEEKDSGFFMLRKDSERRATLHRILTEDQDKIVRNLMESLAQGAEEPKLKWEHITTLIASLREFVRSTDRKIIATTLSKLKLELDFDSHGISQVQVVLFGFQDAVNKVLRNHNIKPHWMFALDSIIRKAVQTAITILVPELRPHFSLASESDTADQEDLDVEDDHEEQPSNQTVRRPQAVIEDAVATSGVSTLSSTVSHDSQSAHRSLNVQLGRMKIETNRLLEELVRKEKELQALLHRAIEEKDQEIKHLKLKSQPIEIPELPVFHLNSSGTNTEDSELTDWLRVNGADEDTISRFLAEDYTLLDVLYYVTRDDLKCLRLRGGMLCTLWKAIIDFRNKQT
Description: Competitive inhibition of human ASK1 using MBP as substrate incubated for 10 mins prior to ATP addition measured after 20 mins by Lineweaver-Burk plot analysis. In a few lines:
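ASK1 activity with MBP substrate and γ-³²P-ATP. Enzyme and substrate sit in MOPS pH 7.2 buffer (EGTA, EDTA, DTT, BSA, β-glycerophosphate). Inhibitor from a DMSO stock is pre-mixed with them on ice for 10 min. The reaction starts with ATP/MgCl₂. Substrate concentration curves are run at several inhibitor levels, in triplicate, and analysed by Lineweaver–Burk linearized plots.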

For experiment [4], the target named is Mitogen-activated protein kinase 10 (Homo sapiens) (UniProt P53779). The experiment in a line: Inhibition of human JNK3 using JNK3tide as substrate assessed as residual activity at 10 uM incubated for 10 mins prior to ATP addition measured after 20 mins by liquid scintillation counting analysis.
In experiment [5] the target is Fibroblast growth factor receptor 1 (Homo sapiens) (UniProt P11362). The experiment in a line: Inhibition of human FGFR1 using IGF-IRtide (12 to 527) as substrate assessed as residual activity at 10 uM incubated for 10 mins prior to ATP addition measured after 20 mins by liquid scintillation counting analysis.
Experiment [6] addresses Angiopoietin-1 receptor (Homo sapiens) (UniProt Q02763). Description: Inhibition of human Tie2 using TK substrate 2 as substrate assessed as residual activity at 10 uM incubated for 10 mins prior to ATP addition measured after 20 mins by liquid scintillation counting analysis.
In experiment [7] the target is T2, Aurora kinase A (Homo sapiens) (UniProt O14965).
T2 sequence (whole entry): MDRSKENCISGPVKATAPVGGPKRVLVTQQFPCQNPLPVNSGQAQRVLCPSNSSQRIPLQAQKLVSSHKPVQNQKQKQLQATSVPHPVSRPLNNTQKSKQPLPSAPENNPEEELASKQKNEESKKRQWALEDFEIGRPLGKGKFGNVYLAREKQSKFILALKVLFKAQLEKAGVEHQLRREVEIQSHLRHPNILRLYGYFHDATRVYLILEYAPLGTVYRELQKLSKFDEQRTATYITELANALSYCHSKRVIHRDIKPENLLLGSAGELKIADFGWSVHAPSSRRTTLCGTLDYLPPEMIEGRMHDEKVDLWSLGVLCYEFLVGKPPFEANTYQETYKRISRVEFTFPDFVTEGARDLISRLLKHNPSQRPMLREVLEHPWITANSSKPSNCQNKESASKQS
The experiment in a line: Inhibition of human Aurora A using Kemptide as substrate assessed as residual activity at 10 uM incubated for 10 mins prior to ATP addition measured after 20 mins by liquid scintillation counting analysis.

Experiment [8] addresses T3, Mitogen-activated protein kinase kinase kinase 5 (Homo sapiens) (UniProt Q99683).
T3 sequence (whole entry): T1 sequence (Q99683 whole entry)
Description: Inhibition of human ASK1 using MBP as substrate assessed as residual activity at 10 uM incubated for 10 mins prior to ATP addition measured after 20 mins by liquid scintillation counting analysis.

Experiment [9] addresses T1, Mitogen-activated protein kinase kinase kinase 5. Description: Inhibition of human ASK1 using MBP as substrate incubated for 10 mins prior to ATP addition measured after 20 mins by liquid scintillation counting analysis. The method, boiled down:
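Inhibitor added from a DMSO stock is incubated with enzyme on ice for 10 min. The reaction is started with ATP plus MgCl₂ in MOPS pH 7.2, and labeled and unlabeled ATP are combined.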

For 1 compound, Activity, Ki and IC50 results are on record in ChEMBL document CHEMBL2346522, “Rational design of apoptosis signal-regulating kinase 1 inhibitors: discovering novel structural scaffold” (Eur J Med Chem, 2013).

Each structure is given as a SMILES string.

Angiopoietin-1 receptor (Homo sapiens), sequence (Q02763 whole entry): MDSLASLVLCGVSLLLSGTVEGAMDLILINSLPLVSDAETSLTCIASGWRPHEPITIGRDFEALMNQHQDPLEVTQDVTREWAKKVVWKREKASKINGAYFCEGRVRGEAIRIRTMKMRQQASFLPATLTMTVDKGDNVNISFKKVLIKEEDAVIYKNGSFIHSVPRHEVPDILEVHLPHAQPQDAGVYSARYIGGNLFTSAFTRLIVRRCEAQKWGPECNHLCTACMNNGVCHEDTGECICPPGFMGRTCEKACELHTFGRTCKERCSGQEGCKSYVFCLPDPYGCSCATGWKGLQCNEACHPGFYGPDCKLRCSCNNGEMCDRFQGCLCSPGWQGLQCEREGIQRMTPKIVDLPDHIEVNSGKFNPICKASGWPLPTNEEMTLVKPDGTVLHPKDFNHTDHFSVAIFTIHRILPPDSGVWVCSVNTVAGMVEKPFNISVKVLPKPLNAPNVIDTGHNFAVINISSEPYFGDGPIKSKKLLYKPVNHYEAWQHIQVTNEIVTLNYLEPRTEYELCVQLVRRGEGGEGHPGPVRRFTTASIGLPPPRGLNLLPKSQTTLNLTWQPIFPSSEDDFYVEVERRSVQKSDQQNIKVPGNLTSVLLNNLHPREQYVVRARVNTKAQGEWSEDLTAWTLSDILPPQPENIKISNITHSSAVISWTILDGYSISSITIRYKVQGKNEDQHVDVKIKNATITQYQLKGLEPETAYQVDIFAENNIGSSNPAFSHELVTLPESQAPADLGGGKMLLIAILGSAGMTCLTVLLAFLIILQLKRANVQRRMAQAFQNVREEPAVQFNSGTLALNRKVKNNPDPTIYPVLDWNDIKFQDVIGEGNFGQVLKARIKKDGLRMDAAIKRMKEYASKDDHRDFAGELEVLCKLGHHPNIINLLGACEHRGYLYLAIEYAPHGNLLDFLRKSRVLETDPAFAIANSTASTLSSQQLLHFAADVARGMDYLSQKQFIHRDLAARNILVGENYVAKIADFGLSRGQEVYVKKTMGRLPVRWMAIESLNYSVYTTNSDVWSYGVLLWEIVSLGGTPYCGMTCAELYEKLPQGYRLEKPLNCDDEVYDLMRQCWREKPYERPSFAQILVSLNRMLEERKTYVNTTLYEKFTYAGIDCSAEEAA
Hepatocyte growth factor receptor (Homo sapiens), sequence (P08581 whole entry): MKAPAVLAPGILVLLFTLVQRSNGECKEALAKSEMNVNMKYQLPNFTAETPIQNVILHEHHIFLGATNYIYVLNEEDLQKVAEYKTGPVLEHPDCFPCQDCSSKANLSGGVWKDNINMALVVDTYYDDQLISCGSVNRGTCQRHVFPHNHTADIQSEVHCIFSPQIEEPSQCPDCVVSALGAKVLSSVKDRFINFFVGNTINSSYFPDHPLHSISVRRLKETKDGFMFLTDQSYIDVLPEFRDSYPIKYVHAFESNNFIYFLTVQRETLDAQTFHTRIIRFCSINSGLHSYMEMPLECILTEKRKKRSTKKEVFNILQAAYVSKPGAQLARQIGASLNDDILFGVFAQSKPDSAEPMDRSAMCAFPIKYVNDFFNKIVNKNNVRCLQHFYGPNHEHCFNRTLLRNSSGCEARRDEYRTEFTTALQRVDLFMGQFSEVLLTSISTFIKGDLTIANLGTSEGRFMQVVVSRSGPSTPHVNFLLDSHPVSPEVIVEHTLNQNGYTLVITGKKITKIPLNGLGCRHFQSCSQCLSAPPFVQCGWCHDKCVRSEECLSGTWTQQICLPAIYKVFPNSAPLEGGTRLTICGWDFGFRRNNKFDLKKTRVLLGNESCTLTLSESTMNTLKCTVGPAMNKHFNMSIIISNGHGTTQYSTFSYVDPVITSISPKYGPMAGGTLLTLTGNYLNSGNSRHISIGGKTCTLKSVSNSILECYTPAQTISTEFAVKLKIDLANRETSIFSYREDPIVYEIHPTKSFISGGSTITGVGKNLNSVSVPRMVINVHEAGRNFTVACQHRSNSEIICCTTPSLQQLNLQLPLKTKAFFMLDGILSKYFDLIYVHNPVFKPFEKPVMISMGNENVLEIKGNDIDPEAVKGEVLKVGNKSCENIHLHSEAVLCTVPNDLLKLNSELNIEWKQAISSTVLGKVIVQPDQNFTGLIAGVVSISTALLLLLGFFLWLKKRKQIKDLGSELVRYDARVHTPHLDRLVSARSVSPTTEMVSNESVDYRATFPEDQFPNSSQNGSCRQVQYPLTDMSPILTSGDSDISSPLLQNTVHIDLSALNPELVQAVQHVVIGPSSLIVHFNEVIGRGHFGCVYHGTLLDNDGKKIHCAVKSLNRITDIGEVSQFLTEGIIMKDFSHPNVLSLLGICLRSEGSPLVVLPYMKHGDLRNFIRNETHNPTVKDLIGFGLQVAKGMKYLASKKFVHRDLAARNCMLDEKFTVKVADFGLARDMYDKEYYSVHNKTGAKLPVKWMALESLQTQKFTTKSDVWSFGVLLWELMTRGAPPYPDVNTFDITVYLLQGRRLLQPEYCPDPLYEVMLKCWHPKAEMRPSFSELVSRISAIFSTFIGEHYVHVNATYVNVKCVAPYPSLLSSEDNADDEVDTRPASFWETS
Fibroblast growth factor receptor 1 (Homo sapiens), sequence (P11362 22-822 limits assumed): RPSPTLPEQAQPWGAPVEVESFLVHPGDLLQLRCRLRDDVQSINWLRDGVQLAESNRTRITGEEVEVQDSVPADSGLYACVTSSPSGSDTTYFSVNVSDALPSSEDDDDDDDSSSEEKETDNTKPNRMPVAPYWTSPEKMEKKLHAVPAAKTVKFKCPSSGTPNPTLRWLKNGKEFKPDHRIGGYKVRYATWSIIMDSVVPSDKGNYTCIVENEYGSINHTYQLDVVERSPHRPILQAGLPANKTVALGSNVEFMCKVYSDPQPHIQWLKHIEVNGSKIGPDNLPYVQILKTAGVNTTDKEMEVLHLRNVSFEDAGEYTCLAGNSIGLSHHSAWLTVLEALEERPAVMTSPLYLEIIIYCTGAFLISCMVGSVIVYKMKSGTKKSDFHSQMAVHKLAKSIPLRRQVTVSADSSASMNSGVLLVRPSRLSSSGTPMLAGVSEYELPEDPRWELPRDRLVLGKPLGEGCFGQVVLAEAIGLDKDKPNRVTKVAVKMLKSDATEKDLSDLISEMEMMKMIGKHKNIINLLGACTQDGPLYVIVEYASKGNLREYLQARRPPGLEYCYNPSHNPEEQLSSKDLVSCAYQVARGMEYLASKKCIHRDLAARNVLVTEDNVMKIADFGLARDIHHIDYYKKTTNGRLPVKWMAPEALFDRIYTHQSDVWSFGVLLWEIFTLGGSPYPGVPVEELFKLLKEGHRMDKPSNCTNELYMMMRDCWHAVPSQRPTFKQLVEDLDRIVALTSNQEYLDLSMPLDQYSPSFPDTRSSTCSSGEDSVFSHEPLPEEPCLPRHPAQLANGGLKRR
Mitogen-activated protein kinase 10 (Homo sapiens), sequence (P53779 whole entry): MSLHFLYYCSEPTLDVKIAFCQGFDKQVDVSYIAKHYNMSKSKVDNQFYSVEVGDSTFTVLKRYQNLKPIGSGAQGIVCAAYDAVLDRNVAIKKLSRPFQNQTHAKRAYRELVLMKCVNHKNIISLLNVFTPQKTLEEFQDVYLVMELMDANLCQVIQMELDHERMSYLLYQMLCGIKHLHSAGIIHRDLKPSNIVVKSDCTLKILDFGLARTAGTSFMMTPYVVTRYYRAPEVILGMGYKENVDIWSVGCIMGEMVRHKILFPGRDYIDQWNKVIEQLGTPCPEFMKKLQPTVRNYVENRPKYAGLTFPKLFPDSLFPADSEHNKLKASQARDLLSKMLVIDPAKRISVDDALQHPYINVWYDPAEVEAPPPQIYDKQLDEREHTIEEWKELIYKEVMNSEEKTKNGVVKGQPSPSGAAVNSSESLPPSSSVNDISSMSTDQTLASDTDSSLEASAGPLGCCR

Broadly, the Ki is a measure of affinity in units of concentration, obtained from inhibition or displacement. In general, IC50 refers to the midpoint of a concentration-inhibition curve. Take `CC(C(=O)O)N1C(=O)/C(=C/c2ccc(-c3ccc(Cl)c(Cl)c3)o2)SC1=S` (centres undefined): the Activity in [1] was 34%; in experiment [2] it was 65%; in experiment [4] it was 46%; in experiment [5], 88%; in experiment [6] it was 29%; in experiment [7], 14%. For the same compound, the Activity in experiment [8] came to 3%. Besides, the affinity in [3], expressed as Ki, was 340 nM. Also, in experiment [9], inhibition was half-maximal at 650 nM (IC50).
